Results from ChEMBL document CHEMBL1629608, “Variations in amino acid composition of antisense peptide-phosphorodiamidate morpholino oligomer affect potency against Escherichia coli in vitro and in vivo” (Antimicrob Agents Chemother, 2009).
In brackets after ≈: the same amount, converted by molar mass. Activity calls are given as the source filed them. The rule behind the calls is not given here.

Assays:
[1] = Toxicity in Escherichia coli K-12 W3110 infected ip dosed mouse; type: organism-based; details: in vivo
Outline: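 E. coli K-12 W3110 was grown in LB broth for the inoculum and injected intraperitoneally into groups of 3–7 mice. Conjugates were given ip at 15 min and 12 h postinfection (10–300 μg per dose), with water or scrambled-sequence conjugate as controls. Blood drawn at 2, 6, 12, 24 and 48 h was diluted and plated on LB for CFU counts. Survival was followed by Kaplan-Meier, and log CFU was compared by ANOVA with Tukey-Kramer.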

[2] = test system: Escherichia coli; assay: Antibacterial activity against Escherichia coli K-12 W3110 infected in mouse assessed as reduction of bacterial level in blood at 300 ug, ip administered 15 mins and 12 hrs postinfection measured after 6 hrs post dose relative to control; type: functional, K-12 substr. W3110
Outline: (§1)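 Mice in groups of 3–7 were infected intraperitoneally with E. coli W3110 from an LB culture. They were dosed ip with 10–300 μg per dose at 15 min and 12 h postinfection. Controls were water or scrambled-sequence PPMO. Blood was taken at 2, 6, 12, 24 and 48 h, diluted and plated on LB for CFU/ml. Log CFU was compared by one-way ANOVA with Tukey-Kramer; mean ± SD.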

[3] = test system: Escherichia coli; assay: Antibacterial activity against Escherichia coli K-12 W3110 infected in mouse assessed as reduction of bacterial level in blood at 100 ug, ip administered 15 mins and 12 hrs postinfection measured after 2 hrs post dose relative to control; type: functional, organism-based; details: K-12 substr. W3110; outline: as §1
[4] = test system: Escherichia coli; assay: Antibacterial activity against Escherichia coli K-12 W3110 infected in mouse assessed as reduction of bacterial level in blood at 300 ug, ip administered 15 mins and 12 hrs postinfection measured after 12 hrs post dose relative to control; type: functional, K-12 substr. W3110; outline: as §1
[5] = test system: Mus musculus; assay: Toxicity in Escherichia coli K-12 W3110 infected mouse at 15 mg/kg, ip; type: organism-based; parameters: dose 15 mg/kg, route intraperitoneal; details: in vivo
Outline: (§2)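 Mice in groups of 3–7 were infected intraperitoneally with E. coli W3110 from an LB culture. They were treated ip at 15 min and 12 h postinfection with 10, 30, 100 or 300 μg per dose; 300 μg is noted as ~15 mg/kg. Controls were water or scrambled-sequence PPMO. Survival was followed to 48 h and analysed by the Kaplan-Meier method.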

[6] = test system: Escherichia coli; assay: Antibacterial activity against Escherichia coli K-12 W3110 infected in mouse assessed as reduction of bacterial level in blood at 300 ug, ip administered 15 mins and 12 hrs postinfection measured after 2 hrs post dose relative to control; type: functional, K-12 substr. W3110; outline: as §1
[7] = test system: Escherichia coli; assay: Antibacterial activity against Escherichia coli K-12 W3110 infected in mouse assessed as reduction of bacterial level in blood at 10 to 30 ug, ip administered 15 mins and 12 hrs postinfection measured after 2 hrs post dose relative to control; type: functional, organism-based; details: K-12 substr. W3110; outline: as §1
[8] = test system: Escherichia coli; assay: Antibacterial activity against Escherichia coli K-12 W3110 infected in ip dosed mouse assessed as reduction of bacterial level in blood administered 15 mins and 12 hrs postinfection; type: functional; details: K-12 substr. W3110, Blood; outline: as §1
[9] = test system: Escherichia coli; assay: Antibacterial activity against Escherichia coli K-12 W3110 by microdilution method; type: functional; details: K-12 substr. W3110
[10] = Therapeutic index, ratio of LD50 for Escherichia coli K-12 W3110 infected mouse to ED50 for Escherichia coli K-12 W3110; details: read-out: Ratio LD50/ED50
[11] = test system: Escherichia coli; assay: Antibacterial activity against Escherichia coli K-12 W3110 infected in mouse assessed as reduction of bacterial level in blood at 30 ug, ip administered 15 mins and 12 hrs postinfection measured after 2 hrs post dose relative to control; type: functional, K-12 substr. W3110; parameters: scale not given: the % may be the effect or the level left; outline: as §1
[12] = test system: Escherichia coli; assay: Antibacterial activity against Escherichia coli K-12 W3110 infected in mouse assessed as reduction of bacterial level in blood at 100 ug, ip administered 15 mins and 12 hrs postinfection measured after 12 hrs post dose relative to control; type: functional, K-12 substr. W3110; outline: as §1
[13] = test system: Escherichia coli; assay: Antibacterial activity against Escherichia coli K-12 W3110 infected in mouse assessed as increase of mouse survival at 10 ug, ip administered 15 mins and 12 hrs postinfection; type: functional, organism-based; details: K-12 substr. W3110, filed as antagonist; outline: as §2
[14] = test system: Escherichia coli; assay: Antibacterial activity against Escherichia coli K-12 W3110 infected in mouse assessed as increase of mouse survival at 30 to 300 ug, ip administered 15 mins and 12 hrs postinfection; type: functional, organism-based; details: K-12 substr. W3110; outline: as §2

With `Cc1cn([C@H]2CN(P(=O)(OC[C@@H]3CN(P(=O)(OC[C@@H]4CN(P(=O)(OC[C@@H]5CN(P(=O)(OC[C@@H]6CN(P(=O)(OC[C@@H]7CN(P(=O)(OC[C@@H]8CN(P(=O)(OC[C@@H]9CN(P(=O)(OC[C@@H]%10CNC[C@H](n%11cnc%12c(=O)[nH]c(N)nc%12%11)O%10)N(C)C)C[C@H](n%10cc(C)c(=O)[nH]c%10=O)O9)N(C)C)C[C@H](n9cnc%10c(=O)[nH]c(N)nc%109)O8)N(C)C)C[C@H](n8cnc9c(N)ncnc98)O7)N(C)C)C[C@H](n7cc(C)c(=O)[nH]c7=O)O6)N(C)C)C[C@H](n6cnc7c(N)ncnc76)O5)N(C)C)C[C@H](n5cnc6c(=O)[nH]c(N)nc65)O4)N(C)C)C[C@H](n4ccc(N)nc4=O)O3)N(C)C)C[C@@H](COP(=O)(N(C)C)N3C[C@@H](COP(=O)(N(C)C)N4C[C@@H](COP(=O)(N(C)C)N5CCN(C(=O)CCNC(=O)CCCCCNC(=O)[C@H](CCCNC(=N)N)NC(=O)[C@H](Cc6ccccc6)NC(=O)[C@H](CCCNC(=N)N)NC(=O)[C@H](CCCNC(=N)N)NC(=O)NC(=O)[C@H](Cc6ccccc6)NC(=O)[C@H](CCCNC(=N)N)NC(=O)[C@H](CCCNC(=N)N)NC(=O)NC(=O)[C@H](Cc6ccccc6)NC(=O)[C@H](CCCNC(=N)N)NC(=O)[C@H](CCCNC(=N)N)NC(=O)NC(=O)[C@H](Cc6ccccc6)NC(=O)[C@@H](N)CCCNC(=N)N)CC5)O[C@@H](n5ccc(N)nc5=O)C4)O[C@@H](n4cc(C)c(=O)[nH]c4=O)C3)O2)c(=O)[nH]c1=O` (stereo partly specified) the LD50 [1] was 300 mg/kg, the log10cfu [2] was 2 and the Activity [3] was “Active”. The log10cfu [4] was 2, the Activity [5] was “Non-toxic” and the log10cfu [6] was 2. The Activity [7] was “inactive”, the ED50 [8] was 1.5 mg/kg and the MIC [9] was 0.625 µM (≈ 3.71 µg/mL). The selectivity ratio [10] was 200.
For `Cc1cn([C@H]2CN(P(=O)(OC[C@@H]3CN(P(=O)(OC[C@@H]4CN(P(=O)(OC[C@@H]5CN(P(=O)(OC[C@@H]6CN(P(=O)(OC[C@@H]7CN(P(=O)(OC[C@@H]8CN(P(=O)(OC[C@@H]9CN(P(=O)(OC[C@@H]%10CNC[C@H](n%11cnc%12c(=O)[nH]c(N)nc%12%11)O%10)N(C)C)C[C@H](n%10cc(C)c(=O)[nH]c%10=O)O9)N(C)C)C[C@H](n9cnc%10c(=O)[nH]c(N)nc%109)O8)N(C)C)C[C@H](n8cnc9c(N)ncnc98)O7)N(C)C)C[C@H](n7cc(C)c(=O)[nH]c7=O)O6)N(C)C)C[C@H](n6cnc7c(N)ncnc76)O5)N(C)C)C[C@H](n5cnc6c(=O)[nH]c(N)nc65)O4)N(C)C)C[C@H](n4ccc(N)nc4=O)O3)N(C)C)C[C@@H](COP(=O)(N(C)C)N3C[C@@H](COP(=O)(N(C)C)N4C[C@@H](COP(=O)(N(C)C)N5CCN(C(=O)CCNC(=O)CCCCCNC(=O)[C@H](CCCNC(=N)N)NC(=O)CCCCNC(=O)[C@H](CCCNC(=N)N)NC(=O)[C@H](CCCNC(=N)N)NC(=O)CCCCNC(=O)[C@H](CCCNC(=N)N)NC(=O)[C@H](CCCNC(=N)N)NC(=O)CCCCNC(=O)[C@H](CCCNC(=N)N)NC(=O)[C@H](CCCNC(=N)N)NC(=O)CCCCNC(=O)[C@@H](N)CCCNC(=N)N)CC5)O[C@@H](n5ccc(N)nc5=O)C4)O[C@@H](n4cc(C)c(=O)[nH]c4=O)C3)O2)c(=O)[nH]c1=O` (stereo partly specified), the Activity [11] was 98%, the log10cfu [12] was 2.5 and the Activity [13] was “Antagonist”. For the same molecule, the log10cfu [4] was 2.5, the MIC [9] was 1.25 µM (≈ 7.02 µg/mL) and the Activity [14] was “Active”.
